Assay results: ChEMBL document CHEMBL1148061, “Antiplatelet aggregation principles of Dendrobium loddigesii” (J Nat Prod, 1994)

Assays:
[1] = (§1) Antiplatelet activity against washed rabbit platelet assessed as inhibition of arachidonic acid-induced platelet aggregation preincubated for 3 mins by turbidimetric method; format: functional, cell-based; conditions: Oryctolagus cuniculus
Outline: (§2)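 Washed rabbit platelets, 4.5×10^8/ml in Tyrode–0.35% BSA, stirred at 1200 rpm at 37°. Compound preincubated 3 min (final DMSO 0.5%) before arachidonic acid 100 μM. Aggregation read turbidimetrically. Percent inhibition across concentrations given as means ± S.E. (n=3); IC50 taken from the concentration–response curve.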

Platelet = assay: as §1; format: functional, cell-based; conditions: Oryctolagus cuniculus; outline: as §2
[2] = Antiplatelet activity against washed rabbit platelet assessed as inhibition of arachidonic acid-induced platelet aggregation at 100 ug/ml preincubated for 3 mins by turbidimetric method; format: functional, Oryctolagus cuniculus; design: scale not given: the % may be the effect or the level left
Outline: (§3)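 Washed rabbit platelets from EDTA-anticoagulated platelet-rich plasma, 4.5×10^8/ml in Tyrode solution with 0.35% BSA, stirred at 1200 rpm at 37°. Turbidimetric read-out; % aggregation as means ± S.E. (n=3), Student's t test versus DMSO control.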

[3] = Antiplatelet activity against washed rabbit platelet assessed as inhibition of platelet activating factor-induced platelet aggregation at 100 ug/ml preincubated for 3 mins by turbidimetric method; format: functional, Oryctolagus cuniculus; design: scale not given: the % may be the effect or the level left; outline: as §3
[4] = Antiplatelet activity against washed rabbit platelet assessed as inhibition of collagen-induced platelet aggregation at 100 ug/ml preincubated for 3 mins by turbidimetric method; format: functional, Oryctolagus cuniculus; design: scale not given: the % may be the effect or the level left; outline: as §3
[5] = Antiplatelet activity against washed rabbit platelet assessed as inhibition of arachidonic acid-induced platelet aggregation at 5 ug/ml preincubated for 3 mins by turbidimetric method; values are per cent of control
[6] = Antiplatelet activity against washed rabbit platelet assessed as inhibition of arachidonic acid-induced platelet aggregation at 20 ug/ml preincubated for 3 mins by turbidimetric method; format: functional, Oryctolagus cuniculus; design: scale not given: the % may be the effect or the level left; outline: as §3
[7] = Antiplatelet activity against washed rabbit platelet assessed as inhibition of arachidonic acid-induced platelet aggregation at 10 ug/ml preincubated for 3 mins by turbidimetric method; values are per cent of control
[8] = Antiplatelet activity against washed rabbit platelet assessed as inhibition of thrombin-induced platelet aggregation at 100 ug/ml preincubated for 3 mins by turbidimetric method; format: functional, Oryctolagus cuniculus; design: scale not given: the % may be the effect or the level left; outline: as §3
[9] = Antiplatelet activity against washed rabbit platelet assessed as inhibition of collagen-induced platelet aggregation at 50 ug/ml preincubated for 3 mins by turbidimetric method; format: functional, Oryctolagus cuniculus; design: scale not given: the % may be the effect or the level left; outline: as §3
[10] = Antiplatelet activity against washed rabbit platelet assessed as inhibition of collagen-induced platelet aggregation at 10 ug/ml preincubated for 3 mins by turbidimetric method; format: functional, Oryctolagus cuniculus; outline: as §3
[11] = Antiplatelet activity against washed rabbit platelet assessed as inhibition of collagen-induced platelet aggregation at 20 ug/ml preincubated for 3 mins by turbidimetric method; format: functional, Oryctolagus cuniculus; outline: as §3
[12] = Antiplatelet activity against washed rabbit platelet assessed as inhibition of platelet activating factor-induced platelet aggregation at 50 ug/ml preincubated for 3 mins by turbidimetric method; format: functional, Oryctolagus cuniculus; design: scale not given: the % may be the effect or the level left; outline: as §3
[13] = Antiplatelet activity against washed rabbit platelet assessed as inhibition of collagen-induced platelet aggregation at 2 ug/ml preincubated for 3 mins by turbidimetric method; format: functional, Oryctolagus cuniculus; outline: as §3
[14] = Antiplatelet activity against washed rabbit platelet assessed as inhibition of collagen-induced platelet aggregation at 5 ug/ml preincubated for 3 mins by turbidimetric method; format: functional, Oryctolagus cuniculus; outline: as §3
[15] = Antiplatelet activity against washed rabbit platelet assessed as inhibition of arachidonic acid-induced platelet aggregation at 50 ug/ml preincubated for 3 mins by turbidimetric method; values are per cent of control

IC50 [1] [µM]	SMILES	Activity (Platelet)	Activity [2] [%]	Activity [3] [%]	Activity [4] [%]	level, % of control [5] [%]	Activity [6] [%]	level, % of control [7] [%]	Activity [8] [%]	Activity [9] [%]	aggregation [10] [%]	aggregation [11] [%]	Activity [12] [%]	aggregation [13] [%]	aggregation [14] [%]	level, % of control [15] [%]
11.2	COc1cc(CCc2cc(OC)c(OC(C)=O)c(OC)c2)ccc1OC(C)=O [MOSCATILIN DIACETATE]	Dose-dependent effect	0	36	12.8	33.9	0	0	93.4	–	–	–	–	–	–	–
61.8	COc1cc(CCc2cc(OC)c(O)c(OC)c2)ccc1O [MOSCATILIN]	Dose-dependent effect	0	24.7	0	78.7	36.4	52	85.3	0	42.3	19.6	72.1	78.5	58.4	0

SMILES	IC50 [1] [µM]	Activity (Platelet)	Activity [2] [%]	Activity [3] [%]	Activity [4] [%]	level, % of control [5] [%]	Activity [6] [%]	level, % of control [7] [%]	Activity [8] [%]	Activity [9] [%]	aggregation [10] [%]	aggregation [11] [%]	Activity [12] [%]	aggregation [13] [%]	aggregation [14] [%]	level, % of control [15] [%]
COc1cc(O)cc2ccc3cccc(O)c3c12 [MOSCATIN]	37.2	Dose-dependent effect	0	24.7	0	87.6	0	22.8	41	0	42.3	19.6	72.1	78.5	58.4	0
